Calls of active or inactive are those of the source. The rule behind the calls is not given here.

Our source for the Activity values is ChEMBL document CHEMBL4368917, “Synthesis and Evaluation of a QS-17/18-Based Vaccine Adjuvant” (J Med Chem, 2019).

A short description of data set [1]: Toxicity in BALB/c mouse assessed as effect on body weight at 50 to 100 ug, sc measured after 41 days. Type of data set: organism-based. The settings on record: in vivo, 984 h. In outline:
(§1)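 Mice were weighed before each immunization and on day 42 after the last immunization. Adjuvant was given with rHagB antigen at 100 μg, or at 50 μg for one group.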

Data set [2] relates to Mus musculus. As to the kind of experiment: Potentiation of recombinant Porphyromonas gingivalis HagB induced Th1/Th2 immune response in BALB/c mouse assessed as increase in IgG2a levels at 100 ug, sc measured at week 4 and 6 by ELISA. Type of data set: functional, organism-based. In outline:
(§2)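 Mice from Frederick Cancer Research were immunized with rHagB plus adjuvant (100 or 50 μg; adjuvant given at 1.0 mg/mL as solution or suspension with antigen). Retro-orbital blood was collected before and after immunization, and serum was stored at −20 °C. ELISA plates were coated with rHagB (1 μg/mL) in borate buffered saline pH 8.2; serial two-fold serum dilutions were run in duplicate.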

Data set [3] has as its system Mus musculus. The data set is described as follows: Potentiation of serum IgG/recombinant Porphyromonas gingivalis HagB induced-immune response in BALB/c mouse at 100 ug, sc immunized on day 14 and 28 after 42 days by ELISA. The format is functional, organism-based. The essentials: as §2
(In an ELISA, binding on a coated surface is turned into a signal by an enzyme label.)

Data set [4] relates to Mus musculus. The data set is described as follows: Potentiation of recombinant Porphyromonas gingivalis HagB induced Th1/Th2 immune response in BALB/c mouse assessed as increase in IgG1 levels at 50 ug, sc measured at week 4 and 6 by ELISA. Type of data set: functional, organism-based. In outline: as §2
Data set [5] has as its system Mus musculus. The data set is described as follows: Potentiation of serum IgG/recombinant Porphyromonas gingivalis HagB induced immune response n BALB/c mouse at 100 ug, sc immunized on day 14 and 28 measured week 4 and 6 post immunization by ELISA. Type of data set: functional, organism-based. The essentials: as §2
Data set [6] has as its system Mus musculus. The data set is described as follows: Potentiation of recombinant Porphyromonas gingivalis HagB induced Th1/Th2 immune response in BALB/c mouse assessed as increase in IgG2a levels at 50 ug, sc measured at week 4 and 6 by ELISA. The format is functional, organism-based. The essentials: as §2
The subject of data set [7] is Mus musculus. As to the kind of experiment: Potentiation of recombinant Porphyromonas gingivalis HagB induced Th1/Th2 immune response in BALB/c mouse assessed as increase in IgG1 levels at 100 ug, sc measured at week 4 and 6 by ELISA. The format is functional, organism-based. In outline: as §2
The test system of data set [8] is Mus musculus. As to the kind of experiment: Potentiation of recombinant Porphyromonas gingivalis HagB induced Th1/Th2 immune response in BALB/c mouse assessed as increase in IgG1 levels at 100 ug, sc measured at week 4 by ELISA. Type of data set: functional, organism-based. In outline:
as §2

Data set [9] can be described thus: Toxicity in BALB/c mouse assessed as effect on body weight at 100 ug, sc measured after 41 days. The settings on record: in vivo, 984 h. The format is organism-based. In outline: as §1

`CCCCCCCCCCCCNC(=O)[C@H]1O[C@@H](O[C@H]2CC[C@]3(C)[C@H]4CC=C5[C@@H]6CC(C)(C)CC[C@]6(C(=O)O[C@@H]6O[C@H](C)[C@H](O)[C@H](O)[C@H]6O[C@@H]6O[C@@H](C)[C@H](O[C@@H]7OC[C@@H](O)[C@H](O[C@@H]8OC[C@@H](O)[C@H](O)[C@H]8O)[C@H]7O)[C@@H](O[C@@H]7O[C@H](CO)[C@@H](O)[C@H](O)[C@H]7O)[C@H]6O)[C@H](O)C[C@@]5(C)[C@]4(C)CC[C@H]3[C@]2(C)C=O)[C@H](O[C@@H]2O[C@H](CO)[C@H](O)[C@H](O)[C@H]2O)[C@@H](O[C@@H]2OC[C@@H](O)[C@H](O)[C@H]2O)[C@@H]1O`: in data set [1], the Activity result is reported as “Non-Toxic”. Also, the outcome in data set [2], in data set [3], in data set [4], in [5], in [6] and in data set [7] was Active.
In the case of `CCCCCCCCCCCCNC(=O)[C@H]1O[C@@H](O[C@H]2CC[C@]3(C)[C@H]4CC=C5[C@@H]6CC(C)(C)CC[C@]6(C(=O)O[C@@H]6O[C@H](C)[C@H](O)[C@H](O)[C@H]6O[C@@H]6O[C@@H](C)[C@H](O[C@@H]7OC[C@@H](O)[C@H](O[C@@H]8OC[C@](O)(CO)[C@H]8O)[C@H]7O)[C@@H](O)[C@H]6O)[C@H](O)C[C@@]5(C)[C@]4(C)CC[C@H]3[C@]2(C)C=O)[C@H](O[C@@H]2O[C@H](CO)[C@H](O)[C@H](O)[C@H]2O)[C@@H](O[C@@H]2OC[C@@H](O)[C@H](O)[C@H]2O)[C@@H]1O`, the result in data set [2], in [3] and in data set [8] was inactive. In data set [9], the Activity entry is listed as “Non-Toxic”.
